According to ChEMBL document CHEMBL4346672, “Antimicrobial and KPC/AmpC inhibitory activity of functionalized benzosiloxaboroles” (Eur J Med Chem, 2019):
Activity calls are given as the source filed them. The rule behind the calls is not given here.

Key:
[1] = system: Klebsiella pneumoniae ATCC BAA-1705; assay: Inhibition of beta lactamase KPC in Klebsiella pneumoniae ATCC BAA 1705 assessed as potentiation of meropenem-induced antibacterial activity by measuring diameter of zone inhibition at 0.3 mg incubated for 18 hrs in presence of 10 ug meropenem by CLSI disc diffusion method (Rvb=[…] mm)
[2] = system: Klebsiella pneumoniae ATCC BAA-1705; assay: Inhibition of beta lactamase KPC-2 in Klebsiella pneumoniae ATCC BAA 1705 assessed as potentiation of meropenem-induced antibacterial activity by measuring meropenem MIC at 16 mg/L incubated for 18 hrs by broth dilution method (reference value: […] mg/L)
Klebsiella pneumoniae [3] = assay: Inhibition of beta lactamase SHV-12 in Klebsiella pneumoniae ATCC 700603 assessed as potentiation of ceftazidime-induced antibacterial activity by measuring ceftazidime MIC at 16 mg/L incubated for 18 hrs by broth dilution method (reference value: […] mg/L)
Klebsiella pneumoniae [4] = assay: Inhibition of beta lactamase KPC-3 in Klebsiella pneumoniae 81 assessed as potentiation of ceftazidime-induced antibacterial activity by measuring ceftazidime MIC at 16 mg/L incubated for 18 hrs by broth dilution method (reference value: >[…] mg/L)
Acinetobacter baumannii [5] = assay: Inhibition of beta lactamase OXA-24 in Acinetobacter baumannii 181 assessed as potentiation of meropenem-induced antibacterial activity by measuring meropenem MIC at 16 mg/L incubated for 18 hrs by broth dilution method (reference value: […] mg/L)
Klebsiella pneumoniae [6] = assay: Inhibition of beta lactamase KPC-2 in Klebsiella pneumoniae 75 assessed as potentiation of ceftazidime-induced antibacterial activity by measuring ceftazidime MIC at 16 mg/L incubated for 18 hrs by broth dilution method (reference value: […] mg/L)
Klebsiella pneumoniae [7] = assay: Inhibition of beta lactamase KPC-2 in Klebsiella pneumoniae 75 assessed as potentiation of meropenem-induced antibacterial activity by measuring meropenem MIC at 16 mg/L incubated for 18 hrs by broth dilution method (reference value: […] mg/L)
Pseudomonas aeruginosa [8] = assay: Inhibition of beta lactamase VIM in Pseudomonas aeruginosa 698 assessed as potentiation of ceftazidime-induced antibacterial activity by measuring ceftazidime MIC at 16 mg/L incubated for 18 hrs by broth dilution method (reference value: […] mg/L)
[9] = biological target: Class A carbapenemase KPC-2 (Escherichia coli) (UniProt A8DS27); assay: Inhibition of beta lactamase KPC-2 in Escherichia coli 76 assessed as potentiation of meropenem-induced antibacterial activity by measuring meropenem MIC at 16 mg/L incubated for 18 hrs by broth dilution method (reference value: >[…] mg/L)
Pseudomonas aeruginosa [10] = assay: Inhibition of beta lactamase AmpC in Pseudomonas aeruginosa 700 assessed as potentiation of ceftazidime-induced antibacterial activity by measuring ceftazidime MIC at 16 mg/L incubated for 18 hrs by broth dilution method (reference value: >[…] mg/L)
Pseudomonas aeruginosa [11] = assay: Inhibition of beta lactamase OXA-15 in Pseudomonas aeruginosa 852 assessed as potentiation of ceftazidime-induced antibacterial activity by measuring ceftazidime MIC at 16 mg/L incubated for 18 hrs by broth dilution method (reference value: >[…] mg/L)
Acinetobacter baumannii [12] = assay: Inhibition of beta lactamase OXA-24 in Acinetobacter baumannii 181 assessed as potentiation of ceftazidime-induced antibacterial activity by measuring ceftazidime MIC at 16 mg/L incubated for 18 hrs by broth dilution method (reference value: >[…] mg/L)
Pseudomonas aeruginosa [13] = assay: Inhibition of beta lactamase AmpC in Pseudomonas aeruginosa MUW 700 assessed as potentiation of ceftazidime-induced antibacterial activity by measuring diameter of zone inhibition at 0.3 mg incubated for 18 hrs in presence of 30 ug ceftazidime by CLSI disc diffusion method (Rvb=11 mm)
Outline: (§1)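 AmpC combination disc test on Mueller-Hinton agar, following EUCAST guidance and Yagi et al. Inhibition zones were compared between a CAZ-30 disc and a ceftazidime disc plus agent or PBA, each at 0.3 mg per disc. Plates were incubated at 35 °C for 18 h. A zone difference of at least 5 mm was counted as inhibition.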

[14] = system: Klebsiella pneumoniae ATCC BAA-1705; assay: Inhibition of beta lactamase KPC-2 in Klebsiella pneumoniae ATCC BAA 1705 assessed as potentiation of ceftazidime-induced antibacterial activity by measuring ceftazidime MIC at 16 mg/L incubated for 18 hrs by broth dilution method
Escherichia coli [15] = assay: Inhibition of beta lactamase KPC-3 in Escherichia coli 82 TR assessed as potentiation of ceftazidime-induced antibacterial activity by measuring ceftazidime MIC at 16 mg/L incubated for 18 hrs by broth dilution method (reference value: […] mg/L)
[16] = system: Klebsiella pneumoniae 700603; assay: (§2) Inhibition of extended-spectrum beta lactamase in Klebsiella pneumoniae ATCC 700603 assessed as potentiation of cefotaxime-induced antibacterial activity by measuring diameter of zone inhibition at 0.3 mg incubated for 18 hrs in presence of 10 ug cefotaxime by CLSI disc diffusion method (Rvb=19 mm)
Outline: (§3)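 EUCAST ESBL combination disc test on Mueller-Hinton agar. Zones were compared between a ceftazidime or cefotaxime disc alone and the same disc plus agent at 0.3 mg per disc. Clavulanic acid discs at 0.01 mg per disc served as reference. Plates were incubated at 35 °C for 18 h. A difference of at least 5 mm was counted as inhibition.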

Klebsiella pneumoniae [17] = assay: Inhibition of beta lactamase KPC-3 in Klebsiella pneumoniae 83 assessed as potentiation of meropenem-induced antibacterial activity by measuring meropenem MIC at 16 mg/L incubated for 18 hrs by broth dilution method (reference value: […] mg/L)
[18] = biological target: Class A carbapenemase KPC-2 (Escherichia coli) (UniProt A8DS27); assay: Inhibition of beta lactamase KPC-2 in Escherichia coli 76 assessed as potentiation of ceftazidime-induced antibacterial activity by measuring ceftazidime MIC at 16 mg/L incubated for 18 hrs by broth dilution method (reference value: >[…] mg/L)
[19] = system: Klebsiella pneumoniae 700603; assay: as §2, with “ceftazidime-induced” for “cefotaxime-induced”, “ceftazidime” for “cefotaxime”, “(Rvb=13” for “(Rvb=19”; outline: as §3
Escherichia coli [20] = assay: Inhibition of beta lactamase CMY-2 in Escherichia coli 77 assessed as potentiation of ceftazidime-induced antibacterial activity by measuring diameter of zone inhibition at 0.3 mg incubated for 18 hrs in presence of 30 ug ceftazidime by CLSI disc diffusion method (Rvb=13 mm); outline: as §1
Klebsiella pneumoniae [21] = assay: Inhibition of beta lactamase CMY-2 in Klebsiella pneumoniae 78 assessed as potentiation of ceftazidime-induced antibacterial activity by measuring ceftazidime MIC at 16 mg/L incubated for 18 hrs by broth dilution method (reference value: >[…] mg/L)
Klebsiella pneumoniae [22] = assay: Inhibition of beta lactamase KPC-3 in Klebsiella pneumoniae 81 assessed as potentiation of meropenem-induced antibacterial activity by measuring meropenem MIC at 16 mg/L incubated for 18 hrs by broth dilution method (reference value: […] mg/L)
Escherichia coli [23] = assay: Inhibition of beta lactamase KPC-3 in Escherichia coli 82 TR assessed as potentiation of meropenem-induced antibacterial activity by measuring meropenem MIC at 16 mg/L incubated for 18 hrs by broth dilution method (reference value: 2 mg/L)
Escherichia coli [24] = assay: Inhibition of beta lactamase CMY-2 in Escherichia coli 77 assessed as potentiation of ceftazidime-induced antibacterial activity by measuring ceftazidime MIC at 16 mg/L incubated for 18 hrs by broth dilution method (reference value: […] mg/L)
Klebsiella pneumoniae [25] = assay: Inhibition of beta lactamase KPC-3 in Klebsiella pneumoniae 83 assessed as potentiation of ceftazidime-induced antibacterial activity by measuring ceftazidime MIC at 16 mg/L incubated for 18 hrs by broth dilution method (reference value: >[…] mg/L)
[26] = system: Meyerozyma guilliermondii; assay: Antifungal activity against Candida guilliermondii IBA 155 assessed as diameter of zone inhibition incubated for 24 hrs by CLSI disc diffusion method; type: functional
Outline: (§4)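 Yeast disc diffusion on Mueller-Hinton agar supplemented with 2% glucose and 0.5 mg/L methylene blue. Compounds in DMSO. Yeasts subcultured on Sabouraud dextrose agar before testing. Zones read after 35 °C, 24 h.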

Escherichia coli [27] = assay: Antibacterial activity against Escherichia coli ATCC 25922 assessed as diameter of zone inhibition measured after 18 hrs by CLSI disc diffusion method; type: functional
Outline: (§5)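 Disc diffusion on Mueller-Hinton II agar. Compounds dissolved in DMSO. Strains stored at -80 °C and subcultured twice on tryptic soy agar before testing. Inhibition zones read after 35 °C, 18 h.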

[28] = system: Staphylococcus epidermidis; assay: Antibacterial activity against Staphylococcus epidermidis ATCC 12228 assessed as diameter of zone inhibition measured after 18 hrs by CLSI disc diffusion method; type: functional; outline: as §5
Pichia kudriavzevii = assay: Antifungal activity against Candida krusei ATCC 6258 assessed as diameter of zone inhibition incubated for 24 hrs by CLSI disc diffusion method; type: functional; outline: as §4
Candida albicans = assay: Antifungal activity against Candida albicans ATCC 90028 assessed as diameter of zone inhibition incubated for 24 hrs by CLSI disc diffusion method; type: functional; outline: as §4
Candida parapsilosis = assay: Antifungal activity against Candida parapsilosis ATCC 22019 assessed as diameter of zone inhibition incubated for 24 hrs by CLSI disc diffusion method; type: functional; outline: as §4
[29] = system: Stenotrophomonas maltophilia; assay: Antibacterial activity against Stenotrophomonas maltophilia ATCC 13637 assessed as diameter of zone inhibition measured after 18 hrs by CLSI disc diffusion method; type: functional; outline: as §5
Candida tropicalis = assay: Antifungal activity against Candida tropicalis IBA 171 assessed as diameter of zone inhibition incubated for 24 hrs by CLSI disc diffusion method; type: functional; outline: as §4
[30] = system: Bordetella bronchiseptica; assay: Antibacterial activity against Bordetella bronchiseptica ATCC 4617 assessed as diameter of zone inhibition measured after 18 hrs by CLSI disc diffusion method; type: functional; outline: as §5
Klebsiella pneumoniae [31] = conditions: ATCC 13883
Enterococcus faecium = assay: Antibacterial activity against Enterococcus faecium ATCC 6057 assessed as diameter of zone inhibition measured after 18 hrs by CLSI disc diffusion method; type: functional; outline: as §5
Saccharomyces cerevisiae = assay: Antifungal activity against Saccharomyces cerevisiae ATCC 9763 diameter of zone inhibition incubated for 24 hrs by CLSI disc diffusion method; type: functional
Outline: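 Disc-diffusion run on Mueller-Hinton II agar with 2% glucose and 0.5 mg/L methylene blue, using compounds in DMSO. Yeast was precultured on Sabouraud dextrose agar (24–48 h, 30 °C). Zones read after 24 h at 35 °C.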

Staphylococcus aureus = assay: Antibacterial activity against Staphylococcus aureus ATCC 6538P assessed as diameter of zone inhibition measured after 18 hrs by CLSI disc diffusion method; type: functional; outline: as §5
Acinetobacter baumannii [32] = assay: Antibacterial activity against Acinetobacter baumannii ATCC 19606 assessed as diameter of zone inhibition measured after 18 hrs by CLSI disc diffusion method; type: functional; outline: as §5
Bacillus subtilis = assay: Antibacterial activity against Bacillus subtilis ATCC 6633 assessed as diameter of zone inhibition measured after 18 hrs by CLSI disc diffusion method; type: functional; outline: as §5
Serratia marcescens = conditions: ATCC 13880
Enterobacter cloacae = assay: Antibacterial activity against Enterobacter cloacae DSM 6234 assessed as diameter of zone inhibition measured after 18 hrs by CLSI disc diffusion method; type: functional; outline: as §5
[33] = Dissociation constant, pKa1 of compound in 0.1 M NaOH by potentiometric analysis; type: physicochemical
Enterococcus faecalis = assay: Antibacterial activity against Enterococcus faecalis ATCC 29212 assessed as diameter of zone inhibition measured after 18 hrs by CLSI disc diffusion method; type: functional; outline: as §5
Proteus mirabilis = assay: Antibacterial activity against Proteus mirabilis ATCC 12453 assessed as diameter of zone inhibition measured after 18 hrs by CLSI disc diffusion method; type: functional; outline: as §5
Pseudomonas aeruginosa [34] = assay: Antibacterial activity against Pseudomonas aeruginosa ATCC 27853 assessed as diameter of zone inhibition measured after 18 hrs by CLSI disc diffusion method; type: functional, organism-based; outline: as §5
Burkholderia cepacia = assay: Antibacterial activity against Burkholderia cepacia ATCC 25416 assessed as diameter of zone inhibition measured after 18 hrs by CLSI disc diffusion method; type: functional; outline: as §5

OB(O)c1ccccc1
inhibition zone (IZ) [1]: 22 mm
MIC [2]: 16 µg/mL
MIC (Klebsiella pneumoniae [3]): 64 µg/mL
MIC (Klebsiella pneumoniae [4]): 16 µg/mL
MIC (Acinetobacter baumannii [5]): > 64 µg/mL
MIC (Klebsiella pneumoniae [6]): 16 µg/mL
MIC (Klebsiella pneumoniae [7]): 16 µg/mL
MIC (Pseudomonas aeruginosa [8]): 64 µg/mL
MIC [9]: 32 µg/mL
MIC (Pseudomonas aeruginosa [10]): 8 µg/mL
MIC (Pseudomonas aeruginosa [11]): > 64 µg/mL
MIC (Acinetobacter baumannii [12]): > 64 µg/mL
inhibition zone (IZ) (Pseudomonas aeruginosa [13]): 22 mm
MIC [14]: 32 µg/mL
MIC (Escherichia coli [15]): 8 µg/mL
inhibition zone (IZ) [16]: 19 mm
MIC (Klebsiella pneumoniae [17]): 8 µg/mL
MIC [18]: > 64 µg/mL
inhibition zone (IZ) [19]: 14 mm
inhibition zone (IZ) (Escherichia coli [20]): 24 mm
MIC (Klebsiella pneumoniae [21]): 32 µg/mL
MIC (Klebsiella pneumoniae [22]): 2 µg/mL
MIC (Escherichia coli [23]): 0.25 µg/mL
MIC (Escherichia coli [24]): 8 µg/mL
MIC (Klebsiella pneumoniae [25]): 16 µg/mL

C[Si]1(C)OB(O)c2cccc(Cl)c21
diameter of the inhibition zone (DIZ) [26]: 25 mm
diameter of the inhibition zone (DIZ) (Escherichia coli [27]): inactive
diameter of the inhibition zone (DIZ) [28]: 33 mm
diameter of the inhibition zone (DIZ) (Pichia kudriavzevii): 17 mm
diameter of the inhibition zone (DIZ) (Candida albicans): 17 mm
diameter of the inhibition zone (DIZ) (Candida parapsilosis): 12 mm
diameter of the inhibition zone (DIZ) [29]: 13 mm
diameter of the inhibition zone (DIZ) (Candida tropicalis): 12 mm
diameter of the inhibition zone (DIZ) [30]: inactive
DIZ (Klebsiella pneumoniae [31]): inactive
diameter of the inhibition zone (DIZ) (Enterococcus faecium): 20 mm
diameter of the inhibition zone (DIZ) (Saccharomyces cerevisiae): 30 mm
diameter of the inhibition zone (DIZ) (Staphylococcus aureus): 34 mm
diameter of the inhibition zone (DIZ) (Acinetobacter baumannii [32]): inactive
diameter of the inhibition zone (DIZ) (Bacillus subtilis): 32 mm
DIZ (Serratia marcescens): inactive
diameter of the inhibition zone (DIZ) (Enterobacter cloacae): inactive
pKa [33]: 6.5
diameter of the inhibition zone (DIZ) (Enterococcus faecalis): 15 mm
diameter of the inhibition zone (DIZ) (Proteus mirabilis): 19 mm
diameter of the inhibition zone (DIZ) (Pseudomonas aeruginosa [34]): inactive
diameter of the inhibition zone (DIZ) (Burkholderia cepacia): inactive
